High-throughput results from PubChem BioAssay.
Compounds with a hit are over-represented: about 1.8% of the library has one in this group of screens.
HTRA1 inh: inhibitors of human serine peptidase HTRA1; Q92743; inhibition, % at 5.96 µM; actives 0.5% (n = 340,000); AID 504803; recombinant HTRA1, FP-rhodamine activity-based probe, fluorescence polarization; in the data active means inhibition above about 36%;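 further: 0% = enzyme with DMSO and 100% = wells lacking enzyme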
TCR CD3 inh: human TCR-CD3 binding inhibition. TAMRA-labeled TCR probe fluorescence, biochemical. inhibition, % at 9.4 µM. actives 0.37% (n = 360,000); in the data active means inhibition above about 19%;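 further: recombinant mutant TCR 2C K166C tagged with TAMRA read by polarization; 0% = receptor in buffer alone and 100% = receptor with positive control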
SIAE primary: human SIAE inhibition, primary screen; Q9HAT2; SIAE FP-Rh probe binding, fluorescence polarization; inhibition, % at 9.66 µM; actives 0.69% (n = 370,000); AID 1053197;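 active means inhibition above a cutoff: mean of compounds within the control limits plus 3 SD of those, cut at about 17% in these data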;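 further: 0% = plate median of compound wells and 100% = probe without SIAE protein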
Target sequence (Q9HAT2 whole entry, looked up): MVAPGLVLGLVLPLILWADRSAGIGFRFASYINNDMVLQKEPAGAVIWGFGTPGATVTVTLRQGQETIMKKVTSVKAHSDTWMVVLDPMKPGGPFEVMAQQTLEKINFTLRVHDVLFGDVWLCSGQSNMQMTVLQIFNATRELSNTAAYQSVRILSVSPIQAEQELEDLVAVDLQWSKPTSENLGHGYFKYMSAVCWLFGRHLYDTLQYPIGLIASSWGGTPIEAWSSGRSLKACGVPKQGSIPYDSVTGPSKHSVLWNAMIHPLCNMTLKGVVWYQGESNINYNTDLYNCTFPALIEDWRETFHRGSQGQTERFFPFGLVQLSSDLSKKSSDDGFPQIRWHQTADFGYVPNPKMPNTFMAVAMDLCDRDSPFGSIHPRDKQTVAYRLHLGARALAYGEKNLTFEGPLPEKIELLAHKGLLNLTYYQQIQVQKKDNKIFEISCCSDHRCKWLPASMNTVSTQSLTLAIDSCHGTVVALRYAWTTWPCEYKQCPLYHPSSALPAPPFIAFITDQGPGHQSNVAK
mABHD4 FP: ABHD4 (mouse) inhibition, primary FP screen; inhibition, % at 8.92 µM; purified mABHD4, FP-Rh probe fluorescence polarization; actives 0.54% (n = 370,000); AID 720543;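 active means inhibition exceeding the mean over every tested compound plus 3 SD, cut at about 30% in these data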;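 further: 0% = plate median of compound wells and 100% = S159A mutant with DMSO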
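Material: mouse ABHD4 enzyme, wild type; Benchmarks: S159A mutant high control, sample median low control; Buffer or medium: HEPES pH 7.0, NaCl, Pluronic buffer; Signal: fluorescence polarization; Read-out: percent inhibition of probe binding, normalized to plate controls; Timing: pre-incubation 45 min, probe exposure 60 min, at 25 °C; Dosing: 8.92 µM, single dose.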
ARNT-TACC3 inh: ARNT/TACC3 interaction disruption; AID 623870; Q9Y6A5; actives 0.66% (n = 390,000); inhibition, % at 9.99 µM; AlphaScreen His-ARNT PAS-B/GST-TACC3 binding, luminescence; TACC3 fragment carries E629A point mutation;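 active means mean inhibition of replicates at least 50% and at least half of replicates each reaching 50%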;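 further: 0% = complete ARNT plus TACC3 wells and 100% = ARNT alone without TACC3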
SIAE inh conf: human SIAE inhibition, confirmation | shares compounds with SIAE primary | SIAE FP-Rh activity-based probe, fluorescence polarization | inhibition, % at 9.66 µM | actives 13% (n = 2,300);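 active means mean inhibition of the replicates above the hit cutoff set in the primary screen, cut at about 17% in these data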;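 further: 0% = SIAE with DMSO and probe and 100% = probe without SIAE; inhibitors lower polarization as more probe stays unbound to SIAE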
* hit, by the source's call.

How did COc1ccc(O)c(/C=N/NC(=S)NCCc2ccccc2)c1 do in these assays?
HTRA1 inh: 26; TCR CD3 inh: 9; SIAE primary: 18*; mABHD4 FP: 7; ARNT-TACC3 inh: 12; SIAE inh conf: 9

How did C[C@@H]1CCCCO[C@@H](CN(C)C(=O)NC2CCCCC2)[C@@H](C)CN([C@H](C)CO)C(=O)c2cc(NC(=O)c3ccccc3)ccc2O1 do in these assays?
ARNT-TACC3 inh: 3

Results for Clc1ncc(CN2CCN(Cc3ccccc3)CC2)s1 ?
HTRA1 inh: 1; TCR CD3 inh: 6; SIAE primary: 28*; mABHD4 FP: -2; ARNT-TACC3 inh: 1; SIAE inh conf: -3

What do the screens show for `COc1cc(C2NC(=O)NC(C)=C2C(=O)OCc2ccccc2)ccc1O` (configuration not stated)?
HTRA1 inh: 5; TCR CD3 inh: -2; SIAE primary: 4; mABHD4 FP: 6; ARNT-TACC3 inh: 13

What do the screens show for `C[C@]12CCC(=O)C=C1C=C[C@@H]1[C@@H]2CC[C@@]2(C)[C@H]1CC[C@@]21CCC(=O)O1`?
HTRA1 inh: 0; TCR CD3 inh: -4; SIAE primary: 19*; mABHD4 FP: 1; ARNT-TACC3 inh: -1; SIAE inh conf: 1

How did CCCCSCCCNC(=O)CS(=O)Cc1nc(-c2cccc(C)c2)oc1C (configuration not stated) do in these assays?
HTRA1 inh: -8; TCR CD3 inh: 12; SIAE primary: 5; mABHD4 FP: -5; ARNT-TACC3 inh: -37

What do the screens show for `C[C@@H]1CN([C@@H](C)CO)S(=O)(=O)c2ccc(-c3cccnc3)cc2O[C@H]1CN(C)C(=O)C1CCC1`?
ARNT-TACC3 inh: 6

What do the screens show for `COc1cc(NC(=S)NCCc2c[nH]c3ccccc23)c(OC)cc1Cl`?
HTRA1 inh: -13; TCR CD3 inh: -10; SIAE primary: 20*; mABHD4 FP: 1; ARNT-TACC3 inh: 36; SIAE inh conf: 7

Results for FC(F)Oc1ccc(NC(=S)NNc2ccnc3cc(Cl)ccc23)cc1 ?
HTRA1 inh: 15; TCR CD3 inh: -6; SIAE primary: 35*; mABHD4 FP: 24; ARNT-TACC3 inh: 6; SIAE inh conf: 0

Results for Cc1ccc(N(Cc2ccc(C(=O)NCC3CCCO3)cc2)S(C)(=O)=O)cc1C (configuration not stated) ?
HTRA1 inh: -4; TCR CD3 inh: 7; SIAE primary: 20*; mABHD4 FP: -4; ARNT-TACC3 inh: 9; SIAE inh conf: 2

How did COc1cc(/C=C2\N=C3CCCCCN3C2=O)ccc1O do in these assays?
HTRA1 inh: 0; TCR CD3 inh: -6; SIAE primary: 4; mABHD4 FP: 8; ARNT-TACC3 inh: -1

What do the screens show for `CCCCNC(=O)CS(=O)Cc1nc(-c2cccc(C)c2)oc1C` (configuration not stated)?
HTRA1 inh: -5; TCR CD3 inh: 0; SIAE primary: 26*; mABHD4 FP: 2; ARNT-TACC3 inh: 1; SIAE inh conf: 2

How did Cc1ccc(C)c(OCCC(=O)OCC(=O)N(C)c2c(N)n(Cc3ccccc3)c(=O)[nH]c2=O)c1 do in these assays?
HTRA1 inh: -9; TCR CD3 inh: 8; SIAE primary: 18*; mABHD4 FP: -6; ARNT-TACC3 inh: 19; SIAE inh conf: 4

How did CCC(=O)N1[C@@H]2c3ccc(-c4ccncc4)c(=O)n3C[C@@H]2[C@@H](CO)[C@@H]1C(=O)Nc1ccccc1 do in these assays?
ARNT-TACC3 inh: 0

Results for NS(=O)(=O)c1cccc(NC(=O)CC2(CC(=O)O)CCCC2)c1 ?
HTRA1 inh: 2; TCR CD3 inh: 2; SIAE primary: 36*; mABHD4 FP: 4; ARNT-TACC3 inh: -1; SIAE inh conf: -1

Results for Cc1c(C(=O)N2CCCCC2)c(S(=O)(=O)N(C)Cc2ccccc2)c(C)n1C ?
HTRA1 inh: -2; TCR CD3 inh: -4; SIAE primary: 23*; mABHD4 FP: 3; ARNT-TACC3 inh: -4; SIAE inh conf: -1

How did C/C(=N\NC(=O)c1cccc(Cl)c1)c1cccc(NC(=O)c2ccco2)c1 do in these assays?
HTRA1 inh: -16; TCR CD3 inh: -4; SIAE primary: 1; mABHD4 FP: -2; ARNT-TACC3 inh: 1

Results for CC(=O)c1ccc(OCC(O)CN2CCN(Cc3ccc4c(c3)OCO4)CC2)cc1 (configuration not stated) ?
HTRA1 inh: 0; TCR CD3 inh: 6; SIAE primary: -4; mABHD4 FP: 2; ARNT-TACC3 inh: -9

Results for CC(NC(=O)CCn1c(=S)[nH]c2ccsc2c1=O)c1ccccc1 (configuration not stated) ?
HTRA1 inh: 1; TCR CD3 inh: -5; SIAE primary: 19*; mABHD4 FP: 3; ARNT-TACC3 inh: -3; SIAE inh conf: 1

How did CCOC(=O)c1[nH]c2ccc(Br)cc2c1NC(=O)CCN1CCN(C(=O)OCC)CC1 do in these assays?
HTRA1 inh: -6; TCR CD3 inh: 5; SIAE primary: 18*; mABHD4 FP: -7; SIAE inh conf: 0

Results for CN(C)c1nc(N)nc(CSc2nc3c(c(=O)n(C)c(=O)n3C)n2Cc2ccccc2F)n1 ?
HTRA1 inh: 6; TCR CD3 inh: 3; SIAE primary: 5; mABHD4 FP: -2; ARNT-TACC3 inh: -2

What do the screens show for `Cc1ccc(-n2c3c(cc(C(=O)NCCCN4CCOCC4)c2=O)C(=O)CC(C)(C)C3)cc1`?
HTRA1 inh: 4; TCR CD3 inh: 2; SIAE primary: 19*; mABHD4 FP: 0; ARNT-TACC3 inh: 4; SIAE inh conf: -1

Results for Cc1ccc(NS(=O)(=O)c2ccccc2Cl)c2c1CC(C)(C)O2 ?
HTRA1 inh: -14; TCR CD3 inh: 5; SIAE primary: -1; mABHD4 FP: -1; ARNT-TACC3 inh: 0

How did COc1cc2[nH]c3c(N4CCN(c5ccc(Cl)cc5)CC4)ncnc3c2cc1OC do in these assays?
HTRA1 inh: 2; TCR CD3 inh: 5; SIAE primary: 30*; mABHD4 FP: 11; ARNT-TACC3 inh: -1; SIAE inh conf: 25*

How did O=C(C[C@H]1CC[C@@H]2[C@H](COC[C@@H](O)CN2C(=O)c2cccnc2)O1)NCc1ccc(-c2ccccc2)cc1 do in these assays?
ARNT-TACC3 inh: 7

What do the screens show for `CC(C)NC(=O)N(C)C[C@@H]1Oc2c(NC(=O)Nc3ccc(F)cc3)cccc2C(=O)N([C@H](C)CO)C[C@@H]1C`?
ARNT-TACC3 inh: -5

What do the screens show for `CCN(CC)c1ccc(/C=N/NC(=O)c2cccc(S(=O)(=O)N3CCOCC3)c2)c(O)c1`?
HTRA1 inh: 21; TCR CD3 inh: -2; SIAE primary: 20*; mABHD4 FP: 15; ARNT-TACC3 inh: -3; SIAE inh conf: 11

Results for Cc1cccc(-c2ccc([C@H]3[C@@H](CO)N4CCCCN(C(=O)c5ccncc5)C[C@H]34)cc2)c1 ?
ARNT-TACC3 inh: 0

How did C(=N\Nc1nc(Nc2ccccc2)nc(N2CCOCC2)n1)/c1c[nH]c2ccccc12 do in these assays?
TCR CD3 inh: -9; SIAE primary: 19*; mABHD4 FP: 15; SIAE inh conf: 24*

Results for CC(=O)Nc1ccc(S(=O)(=O)Nc2ccccn2)cc1 ?
HTRA1 inh: -4; TCR CD3 inh: 8; SIAE primary: 13; mABHD4 FP: 1; ARNT-TACC3 inh: 11

What do the screens show for `COc1cccc(NC(=O)N(C)C[C@@H]2Oc3ncc(/C=C/c4ccccc4)cc3C(=O)N([C@@H](C)CO)C[C@@H]2C)c1`?
ARNT-TACC3 inh: 19
